Measurements reported in ChEMBL document CHEMBL2380272, “Biological evaluation of bisbenzaldehydes against four Mycobacterium species” (Eur J Med Chem, 2013).
Converted amounts (≈) assume the structure as drawn.

Assays:
[1] = test system: Mycobacterium tuberculosis; test: Antimycobacterial activity against Mycobacterium tuberculosis H37Rv ATCC 27294 assessed as growth inhibition at 10 uM after 6 days by luciferase reporter gene assay relative to control; type: functional; settings: H37Rv ATCC 27294, 144 h, read-out: GI
Procedure, shortened: (§1)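 Luminescent M. tb H37Rv (hsp60-driven luciferase) in 7H9 + 10% FCS was seeded at 50 000 RLU/mL. Compounds were tested at 10, 1 and 0.1 µM from 10 mM DMSO stocks. After 6 days, luminescence was read with 1% n-decanal. Growth inhibition (%) was expressed against untreated culture, with triplicates.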

[2] = Cytotoxicity against human HepG2/C3A cells assessed as cell viability at 60 uM after 24 hrs by neutral red uptake assay relative to control; type: cell-based; settings: read-out: Activity
Procedure, shortened: (§2)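 C3A cells grown in DMEM + 10% FCS, 40 000 cells/well, recovered overnight at 37 °C, 5% CO2. Exposed 24 h to serial dilutions in DMEM + 10% FCS from 18 mM DMSO stocks, DMSO limited to 1%. Neutral red added for 3 h, cells washed, dye extracted with ethanol/acetic acid (50%/1%), OD read at 540 nm with 620 nm reference. Viability expressed as % of untreated cells.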

[3] = Cytotoxicity against human HepG2/C3A cells assessed as cell viability at 120 uM after 24 hrs by neutral red uptake assay relative to control; type: cell-based; settings: read-out: Activity; procedure, shortened: as §2
[4] = test system: Mycobacterium tuberculosis; test: Antimycobacterial activity against Mycobacterium tuberculosis H37Rv ATCC 27294 assessed as growth inhibition at 0.1 uM after 6 days by luciferase reporter gene assay relative to control; type: functional; settings: H37Rv ATCC 27294, 144 h, read-out: GI; procedure, shortened: as §1
[5] = test system: Mycobacterium avium subsp. paratuberculosis; test: Antimycobacterial activity against Mycobacterium avium subsp. paratuberculosis ATCC 19698 assessed as growth inhibition after 6 days by luciferase reporter gene assay; type: functional; settings: ATCC 19698, 144 h
Procedure, shortened: (§3)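 Mycobacteria carrying the pSMT1 luciferase reporter plasmid. Compounds came from 10 mM DMSO stocks and were serially diluted in 7H9 + 10% FCS. Thawed bacteria were filtered, recovered 1 h at 37 °C, then added at 50 000 RLU/mL. After 6 days of culture, light was read for 10 s after adding 1% n-decanal. Triplicates were run, and MIC50 was the concentration giving 50% growth inhibition.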

[6] = test system: Mycobacterium tuberculosis; test: Antimycobacterial activity against Mycobacterium tuberculosis H37Rv ATCC 27294 assessed as growth inhibition after 6 days by luciferase reporter gene assay; type: functional; settings: H37Rv ATCC 27294, 144 h; procedure, shortened: as §3
[7] = Cytotoxicity against human HepG2/C3A cells assessed as cell viability at 180 uM after 24 hrs by neutral red uptake assay relative to control; type: cell-based; settings: read-out: Activity; procedure, shortened: as §2
[8] = Toxicity in recombinant Salmonella typhimurium TA104 expressing luxabcd genes under transcriptional control of constitutive pr1 promoter assessed as concentration required to reduce cell viability measured every 5 mins for 4 hrs by vitotox assay in presence of S9 fraction; type: organism-based; settings: salmonella enterica subsp. enterica serovar typhimurium; read-out: Activity
Procedure, shortened: (§4)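 Cytox strain TA104 pr1 (constitutive promoter driving lux), run alongside the genox strain. Grown in poor LB at 36 °C for 16 h, diluted 125-fold and shaken 1 h, then diluted 10-fold, with or without aroclor-rat S9. Luminescence read at 30 °C every 5 min over 4 h; a drop in light signal indicates reduced viability. Top concentration 10 µM.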

[9] = test system: Salmonella typhimurium; test: Genotoxicity in recombinant Salmonella typhimurium TA104 expressing Vibrio fisheri luxabcd genes under transcriptional control of recN2-4 promoter assessed as concentration required to cause DNA damage measured every 5 mins for 4 hrs by vitotox assay in absence of S9 fraction; type: toxicity, organism-based; settings: salmonella enterica subsp. enterica serovar typhimurium
Procedure, shortened: (§5)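 VITOTOX genox strain TA104 recN2-4 (recN promoter driving lux). Grown 16 h at 36 °C in poor LB, diluted 125-fold and shaken 1 h, then diluted 10-fold; rat aroclor S9 added for +S9 runs. Incubated at 30 °C with light read every 5 min for 4 h. Signal/noise = exposed over unexposed light. Highest concentration tested 10 µM.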

[10] = test system: Mycobacterium tuberculosis; test: Antimycobacterial activity against Mycobacterium tuberculosis H37Rv ATCC 27294 assessed as growth inhibition at 1 uM after 6 days by luciferase reporter gene assay relative to control; type: functional; settings: H37Rv ATCC 27294, 144 h, read-out: GI; procedure, shortened: as §1
[11] = test system: Salmonella typhimurium; test: Toxicity in recombinant Salmonella typhimurium TA104 expressing luxabcd genes under transcriptional control of constitutive pr1 promoter assessed as concentration required to reduce cell viability measured every 5 mins for 4 hrs by vitotox assay in absence of S9 fraction; type: organism-based; settings: salmonella enterica subsp. enterica serovar typhimurium; procedure, shortened: as §4
[12] = test system: Mycobacterium ulcerans; test: Antimycobacterial activity against Mycobacterium ulcerans 1615 assessed as growth inhibition after 6 days by luciferase reporter gene assay; type: functional; settings: Mycobacterium ulcerans, 1615, 144 h
Procedure, shortened: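 M. ulcerans 1615 carrying pSMT1 luciferase reporter plasmid, stock grown as surface pellicle on Sauton medium, cultured at 32 °C. Serial compound dilutions in 7H9 + 10% FCS from 10 mM DMSO stocks, tested in triplicate. Filtered bacteria added at 50 000 RLU/mL. After 6 days, wells collected and washed with PBS, 1% n-decanal in ethanol added, light read over 10 s. MIC50 = concentration giving 50% inhibition versus untreated.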

[13] = Antimycobacterial activity against Mycobacterium avium subsp. avium ATCC 15769 assessed as growth inhibition after 6 days by luciferase reporter gene assay; type: functional; settings: ATCC 15769, 144 h; procedure, shortened: as §3
[14] = test system: Mycobacterium tuberculosis; test: Antimycobacterial activity against Mycobacterium tuberculosis H37Rv infected in mouse J774.A1 cells at 1 MOI assessed as intracellular bacterial growth inhibition at 10 uM after 1 hr by luciferase reporter gene assay relative to control; type: functional; settings: J774.A1, 1 h, read-out: GI
[15] = test system: Mycobacterium tuberculosis; test: Antimycobacterial activity against Mycobacterium tuberculosis H37Rv infected in mouse J774.A1 cells at 1 MOI assessed as intracellular bacterial growth inhibition at 0.1 uM after 1 hr by luciferase reporter gene assay relative to control; type: functional; settings: J774.A1, 1 h, read-out: GI
[16] = Selectivity index, ratio of NI50 for human HepG2/C3A cells to MIC50 for Mycobacterium tuberculosis H37Rv ATCC 27294; type: functional
[17] = test system: Salmonella typhimurium; test: Genotoxicity in recombinant Salmonella typhimurium TA104 expressing Vibrio fisheri luxabcd genes under transcriptional control of recN2-4 promoter assessed as concentration required to cause DNA damage measured every 5 mins for 4 hrs by vitotox assay in presence of S9 fraction; type: toxicity, organism-based; settings: salmonella enterica subsp. enterica serovar typhimurium, s9, 4 h; procedure, shortened: as §5
[18] = test system: Mycobacterium tuberculosis; test: Antimycobacterial activity against Mycobacterium tuberculosis H37Rv infected in mouse J774.A1 cells at 1 MOI assessed as intracellular bacterial growth inhibition at 1 uM after 1 hr by luciferase reporter gene assay relative to control; type: functional; settings: J774.A1, 1 h, read-out: GI
[19] = Potency index, ratio of MIC50 for Mycobacterium avium subsp. avium ATCC 15769 to MIC50 for Mycobacterium bovis AN5; type: functional
[20] = Potency index, ratio of MIC50 for Mycobacterium avium subsp. paratuberculosis ATCC 19698 to MIC50 for Mycobacterium bovis AN5; type: functional

Structure (SMILES): O=Cc1ccc(OCCCCOc2ccc(C=O)cc2)cc1
- inhibition of growth at 10 µM [1]: 87%
- viability at 24 h, 60 µM [2]: 86.1%
- viability at 24 h, 120 µM [3]: 73.2%
- inhibition of growth at 0.1 µM [4]: < 10%
- MIC50 [5]: > 10 µM
- MIC50 [6]: 3.21 µM (≈ 0.958 µg/mL)
- viability at 24 h, 180 µM [7]: 55.7%
- MCC at 4 h [8]: > 10 µM
- Activity [9]: > 10 µM
- inhibition of growth at 1 µM [10]: 25%
- Activity [11]: > 10 µM
- MIC50 [12]: > 10 µM
- MIC50 [13]: > 10 µM
- intracellular bacterial growth inhibition at 10 µM [14]: 41.3%
- intracellular bacterial growth inhibition at 0.1 µM [15]: -0.9%
- Selectivity Index [16]: >56.1
- Activity [17]: > 10 µM
- percent inhibition of intracellular bacterial growth at 1 µM [18]: 39%

Structure (SMILES): O=Cc1ccc(OCCCCCCCCCOc2ccc(C=O)cc2)cc1
- inhibition of growth at 10 µM [1]: 98%
- viability at 24 h, 60 µM [2]: 100%
- Ratio [19]: 5
- viability at 24 h, 120 µM [3]: 93%
- inhibition of growth at 0.1 µM [4]: 11%
- MIC50 [5]: 5.95 µM (≈ 2.19 µg/mL)
- MIC50 [6]: 0.95 µM (≈ 0.35 µg/mL)
- Ratio [20]: 5
- viability at 24 h, 180 µM [7]: 75.7%
- MCC at 4 h [8]: > 10 µM
- Activity [9]: > 10 µM
- inhibition of growth at 1 µM [10]: 59%
- Activity [11]: > 10 µM
- MIC50 [12]: > 10 µM
- MIC50 [13]: 5.32 µM (≈ 1.96 µg/mL)
- intracellular bacterial growth inhibition at 10 µM [14]: 62.1%
- intracellular bacterial growth inhibition at 0.1 µM [15]: -0.5%
- Selectivity Index [16]: >189.5
- Activity [17]: > 10 µM
- percent inhibition of intracellular bacterial growth at 1 µM [18]: 45.7%

Structure (SMILES): O=Cc1ccc(OCCCCCOc2ccc(C=O)cc2)cc1
- inhibition of growth at 10 µM [1]: 95%
- viability at 24 h, 60 µM [2]: 90.4%
- viability at 24 h, 120 µM [3]: 72.6%
- inhibition of growth at 0.1 µM [4]: < 10%
- MIC50 [5]: 8.69 µM (≈ 2.71 µg/mL)
- MIC50 [6]: 1.63 µM (≈ 0.509 µg/mL)
- viability at 24 h, 180 µM [7]: 45.6%
- MCC at 4 h [8]: > 10 µM
- Activity [9]: > 10 µM
- inhibition of growth at 1 µM [10]: 39%
- Activity [11]: > 10 µM
- MIC50 [12]: > 10 µM
- MIC50 [13]: 7.32 µM (≈ 2.29 µg/mL)
- intracellular bacterial growth inhibition at 10 µM [14]: 46.8%
- intracellular bacterial growth inhibition at 0.1 µM [15]: 0.2%
- Selectivity Index [16]: >110.4
- Activity [17]: > 10 µM
- percent inhibition of intracellular bacterial growth at 1 µM [18]: 38.1%

Structure (SMILES): O=Cc1ccc(OCCCCCCCOc2ccc(C=O)cc2)cc1
- inhibition of growth at 10 µM [1]: 99%
- viability at 24 h, 60 µM [2]: 100%
- Ratio [19]: 5
- viability at 24 h, 120 µM [3]: 78.9%
- inhibition of growth at 0.1 µM [4]: 13%
- MIC50 [5]: 5.05 µM (≈ 1.72 µg/mL)
- MIC50 [6]: 0.85 µM (≈ 0.289 µg/mL)
- Ratio [20]: 5
- viability at 24 h, 180 µM [7]: 53.4%
- MCC at 4 h [8]: > 10 µM
- Activity [9]: > 10 µM
- inhibition of growth at 1 µM [10]: 62%
- Activity [11]: > 10 µM
- MIC50 [12]: > 10 µM
- MIC50 [13]: 5.12 µM (≈ 1.74 µg/mL)
- intracellular bacterial growth inhibition at 10 µM [14]: 55%
- intracellular bacterial growth inhibition at 0.1 µM [15]: -1.2%
- Selectivity Index [16]: >211.8
- Activity [17]: > 10 µM
- percent inhibition of intracellular bacterial growth at 1 µM [18]: 43.3%

Structure (SMILES): O=Cc1ccc(OCCCOc2ccc(C=O)cc2)cc1
- inhibition of growth at 10 µM [1]: 84%
- viability at 24 h, 60 µM [2]: 94.9%
- viability at 24 h, 120 µM [3]: 94.8%
- inhibition of growth at 0.1 µM [4]: < 10%
- MIC50 [5]: > 10 µM
- MIC50 [6]: 2.65 µM (≈ 0.753 µg/mL)
- viability at 24 h, 180 µM [7]: 77.4%
- MCC at 4 h [8]: > 10 µM
- Activity [9]: > 10 µM
- inhibition of growth at 1 µM [10]: 35%
- Activity [11]: > 10 µM
- MIC50 [12]: > 10 µM
- MIC50 [13]: > 10 µM
- intracellular bacterial growth inhibition at 10 µM [14]: 42%
- intracellular bacterial growth inhibition at 0.1 µM [15]: -1.2%
- Selectivity Index [16]: >67.9
- Activity [17]: > 10 µM
- percent inhibition of intracellular bacterial growth at 1 µM [18]: 29.9%

Structure (SMILES): O=Cc1ccc(OCCOc2ccc(C=O)cc2)cc1
- inhibition of growth at 10 µM [1]: 90%
- viability at 24 h, 60 µM [2]: 93.6%
- viability at 24 h, 120 µM [3]: 85%
- inhibition of growth at 0.1 µM [4]: < 10%
- MIC50 [5]: > 10 µM
- MIC50 [6]: 2.23 µM (≈ 0.603 µg/mL)
- viability at 24 h, 180 µM [7]: 70.5%
- MCC at 4 h [8]: > 10 µM
- Activity [9]: > 10 µM
- inhibition of growth at 1 µM [10]: 41%
- Activity [11]: > 10 µM
- MIC50 [12]: > 10 µM
- MIC50 [13]: > 10 µM
- intracellular bacterial growth inhibition at 10 µM [14]: 39.2%
- intracellular bacterial growth inhibition at 0.1 µM [15]: 0.3%
- Selectivity Index [16]: >80.7
- Activity [17]: > 10 µM
- percent inhibition of intracellular bacterial growth at 1 µM [18]: 32.6%
